Shown are actives, neighbours in structure and some others; about 1.4% of the full set was active somewhere.
HKDC1 inhibitor = inhibitors of human hexokinase HKDC1; Q2TB90; recombinant HKDC1, G6PDH/diaphorase resazurin coupled fluorescence; inhibition, % at 20 µM; actives 0.16% (n = 340,000); AID 493160;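 active = inhibition above about 35% when tested at 20 µM, limit read from the data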;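 also: plate controls were DMSO wells with enzyme for no effect and DMSO wells lacking enzyme for full effect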
Target sequence (Q2TB90 whole entry, looked up): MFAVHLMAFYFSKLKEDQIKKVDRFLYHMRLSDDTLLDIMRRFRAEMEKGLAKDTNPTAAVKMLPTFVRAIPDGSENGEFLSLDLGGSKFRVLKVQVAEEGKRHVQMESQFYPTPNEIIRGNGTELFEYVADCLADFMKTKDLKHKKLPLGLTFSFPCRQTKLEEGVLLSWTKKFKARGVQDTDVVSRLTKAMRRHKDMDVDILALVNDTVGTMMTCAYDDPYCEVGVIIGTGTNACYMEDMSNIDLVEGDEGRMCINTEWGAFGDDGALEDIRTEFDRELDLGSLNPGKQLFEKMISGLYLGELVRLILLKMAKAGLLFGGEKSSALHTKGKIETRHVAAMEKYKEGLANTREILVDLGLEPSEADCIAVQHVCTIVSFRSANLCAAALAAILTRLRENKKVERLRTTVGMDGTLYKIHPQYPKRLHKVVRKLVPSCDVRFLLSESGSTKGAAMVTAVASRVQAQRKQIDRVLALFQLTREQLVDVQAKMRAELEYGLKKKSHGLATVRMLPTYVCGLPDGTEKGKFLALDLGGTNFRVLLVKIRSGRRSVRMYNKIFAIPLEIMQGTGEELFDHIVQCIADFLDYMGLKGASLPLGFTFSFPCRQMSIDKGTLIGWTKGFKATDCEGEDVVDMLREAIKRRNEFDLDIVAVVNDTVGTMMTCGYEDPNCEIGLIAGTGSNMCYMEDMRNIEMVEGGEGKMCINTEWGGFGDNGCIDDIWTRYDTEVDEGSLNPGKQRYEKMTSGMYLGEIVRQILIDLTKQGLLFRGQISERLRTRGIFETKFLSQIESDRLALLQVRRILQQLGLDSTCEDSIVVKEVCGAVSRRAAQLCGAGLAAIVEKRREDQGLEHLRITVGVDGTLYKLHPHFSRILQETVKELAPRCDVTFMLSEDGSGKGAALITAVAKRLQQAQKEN
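System: Recombinant HKDC1 hexokinase | Amount: HKDC1 at 5 µg/mL | Reagent: Glucose with 1 mM ATP | Doses: Single 20 µM dose | Incubation: Reaction time 90 min, room temperature, protected from light | Signal: Coupled resazurin fluorescence, excitation 525 nm, emission 613 nm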
APOBEC3A inh = human APOBEC3A DNA deaminase inhibition; recombinant A3A, FAM/TAMRA ssDNA deamination fluorescence; inhibition, % at 20 µM; P31941; AID 493011; actives 0.41% (n = 330,000);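 active = at least 40% inhibition at 20 µM here, with at most 30% in a related deaminase screen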;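 also: plate controls were A3A with DMSO for no effect and wells lacking A3A enzyme for full effect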
PfGluPho inh = PfG6PD (Plasmodium falciparum) enzyme inhibition; PfGluPho enzyme, NADPH resazurin-diaphorase fluorescence; actives 0.78% (n = 350,000); inhibition, % at 20 µM;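 active = inhibition reaching at least a set limit at 20 µM in the primary screen, cut at about 59% in these data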;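 also: 0% = DMSO wells with substrate and 100% = DMSO wells lacking glucose-6-phosphate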
APOBEC3G inh = inhibitors of human APOBEC3G DNA deaminase. recombinant A3G, ssDNA deamination FAM/TAMRA fluorescence. Q9HC16. actives 0.28% (n = 330,000). inhibition, % at 20 µM;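 active = inhibition of at least 40% at 20 µM, with no more than 30% in the related APOBEC3A deaminase screen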;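 also: plate controls were DMSO wells with A3G for no effect and wells lacking A3G enzyme for full effect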
hiPSC survival = enhancers of human iPSC single-cell survival | hiPSC single-cell survival, ATPlite luminescence; 100% = ROCK inhibitor wells, 0% = DMSO | actives 0.044% (n = 360,000) | survival enhancement, % at 20 µM; in the data active = survival enhancement above about 18%;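 also: cells exposed to compounds for 16 hours before the ATP read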
PfG6PD confirm = confirmation of Plasmodium falciparum G6PD inhibitors | shares compounds with PfGluPho inh | recombinant PfGluPho, NADPH-diaphorase-resazurin fluorescence | inhibition, % at 20 µM | actives 34% (n = 2,400);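 active = inhibition of at least 50% at 20 µM in any single replicate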;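 also: 0% = DMSO with substrate and 100% = DMSO lacking glucose-6-phosphate substrate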
Diaphorase 10uM = diaphorase inhibition or oxidation at 10 uM NADPH; diaphorase-coupled resazurin reduction, fluorescence, NADPH 10 uM; actives 39% (n = 820); inhibition, % at 20 µM; shares compounds with PfGluPho inh;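 active = average inhibition reaching 50% or more with the compound at 20 µM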;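 also: resorufin red fluorescence formed as diaphorase reduces resazurin using NADPH; 0% = DMSO with enzyme and 100% = DMSO without enzyme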
Diaphorase 30uM = diaphorase inhibition or oxidation at 30 uM NADPH. Diaphorase/resazurin coupled assay, resorufin fluorescence. shares compounds with PfGluPho inh. inhibition, % at 20 µM. actives 29% (n = 820);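 active = inhibition averaging 50% or more, tested at 20 µM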;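 also: 0% = DMSO with enzyme and 100% = DMSO wells lacking diaphorase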
Starred values were filed as active, the others as inactive.

`NC(=S)NN=Cc1c[nH]c2nccnc12` gave PfGluPho inh 76*, hiPSC survival -2 and PfG6PD confirm 17.
For COc1cccc(C2CC(=O)N3CN(c4cccc(Cl)c4C)CSC3=C2C#N)c1OC (stereo not drawn) the results were HKDC1 inhibitor 9, APOBEC3A inh -3, PfGluPho inh 86*, APOBEC3G inh -8, hiPSC survival 27* and PfG6PD confirm 19.
Screening N#C/C(=C/c1ccc(N2CCCCCC2)o1)c1cccc(F)c1 returned HKDC1 inhibitor 4, APOBEC3A inh -2, PfGluPho inh 65*, APOBEC3G inh 10, hiPSC survival -4 and PfG6PD confirm -4.
For Cc1ccc2nc(-c3ccc(SCC(=O)N4CCc5ccccc54)nc3)[nH]c2c1 the results were HKDC1 inhibitor 0, APOBEC3A inh -6, PfGluPho inh 59, APOBEC3G inh -11, hiPSC survival -1 and PfG6PD confirm 12.
Screening CCCCn1c(SCC(=O)c2ccc3c(c2)NC(=O)CO3)nc2cc(S(N)(=O)=O)ccc21 returned HKDC1 inhibitor 9, APOBEC3A inh -8, PfGluPho inh 61*, APOBEC3G inh -4, hiPSC survival 0 and PfG6PD confirm 28.
CCCNC(=O)CSc1ccc(S(=O)(=O)N(C)C2CCCCC2)cn1 was read as PfGluPho inh 3 and hiPSC survival 0.
COc1ccc(CCCc2nnc(SCC(=O)Nc3cc(C)ccc3C)o2)cc1 was read as HKDC1 inhibitor 3, APOBEC3A inh 0, PfGluPho inh -7, APOBEC3G inh -2 and hiPSC survival -5.
For COCCn1c(SCC(=O)c2c(N)n(C3CC3)c(=O)[nH]c2=O)nnc1-c1cccc(C)c1 the results were HKDC1 inhibitor 0, APOBEC3A inh 0, PfGluPho inh -4, APOBEC3G inh -12 and hiPSC survival 0.
Screening CCOC(=O)[C@]12CCC=C1N(Cc1ccco1)C(=O)[C@H](CC(=O)N1CCN(C(=O)c3ccco3)CC1)C2 returned hiPSC survival 2.
For O=CNc1ccc2c3c(cccc13)-c1ccccc1-2 the results were HKDC1 inhibitor 26, PfGluPho inh 104*, hiPSC survival 0 and PfG6PD confirm 18.
CCCCn1c(SCC(=O)N2CCCC2)nc2cc(S(N)(=O)=O)ccc21 was read as HKDC1 inhibitor 5, APOBEC3A inh 2, PfGluPho inh -2, APOBEC3G inh -2 and hiPSC survival 0.
For COc1ccc(CN(C)S(=O)(=O)c2nnc(NC(=O)c3cccc(OC)c3)s2)cc1 the results were HKDC1 inhibitor 11, APOBEC3A inh -3, PfGluPho inh 96*, APOBEC3G inh -4, hiPSC survival 0, PfG6PD confirm 62*, Diaphorase 10uM 56* and Diaphorase 30uM 60*.
`Cc1ccc(NC(=O)c2cc(N3C(=O)C=CC3=O)ccc2N2CCOCC2)cc1` gave HKDC1 inhibitor -8, PfGluPho inh 80*, hiPSC survival 0, PfG6PD confirm 96*, Diaphorase 10uM 5 and Diaphorase 30uM -16.
`CC1=C(n2nnc([N+](=O)[O-])n2)C(c2cccnc2)C(C#N)=C(N)O1` (stereo not drawn) gave HKDC1 inhibitor 21, APOBEC3A inh -3, PfGluPho inh 84*, APOBEC3G inh -11, hiPSC survival 0, PfG6PD confirm 79*, Diaphorase 10uM 48 and Diaphorase 30uM 49.
Screening Cc1ccc(-n2c(-c3ccc(Cl)cc3)n[nH]c2=S)c(C)c1 returned HKDC1 inhibitor 3, APOBEC3A inh -12, PfGluPho inh 48, APOBEC3G inh 5 and hiPSC survival 0.
Cc1ccc(NC(=O)N2CCc3ccccc32)cc1C was read as HKDC1 inhibitor -3, APOBEC3A inh -5, PfGluPho inh 56, APOBEC3G inh -9 and hiPSC survival -3.
`COc1ccc(CC(=O)N/N=C/c2ccc(-c3ccc(F)cc3)o2)cc1OC` gave HKDC1 inhibitor 0, APOBEC3A inh 3, PfGluPho inh 19, APOBEC3G inh 6 and hiPSC survival 0.
`O=[N+]([O-])c1ccc(Nc2ccccc2O)c([N+](=O)[O-])c1` gave PfGluPho inh 66*, hiPSC survival 1 and PfG6PD confirm 27.
Screening CCn1c2ccccc2nc2cc3c(cc21)c(Cl)c(=O)c1ccccc13 returned PfGluPho inh 94*, hiPSC survival -2 and PfG6PD confirm 40.
Screening Nc1nc2c(s1)CCc1ccccc1-2 returned HKDC1 inhibitor 16, APOBEC3A inh -2, PfGluPho inh 37, APOBEC3G inh -4 and hiPSC survival 0.
CN(C(=S)Nc1cccnc1)c1ccc(O)cc1 was read as HKDC1 inhibitor 5, PfGluPho inh 67*, hiPSC survival -1 and PfG6PD confirm 2.
Screening O=c1c(-c2ccccc2)c[nH]n1-c1cccc([N+](=O)[O-])c1 returned HKDC1 inhibitor -6, APOBEC3A inh -1, PfGluPho inh 52, APOBEC3G inh -2 and hiPSC survival 0.
`Cc1ccc(NC(=O)c2cc(S(=O)(=O)N3CCOCC3)ccc2F)c(C)c1` gave HKDC1 inhibitor -2, APOBEC3A inh -1, PfGluPho inh 2, APOBEC3G inh -6 and hiPSC survival 0.
For CCCCn1c(N)c(N(CCOC)C(=O)c2cc(Cl)nc3ccccc23)c(=O)[nH]c1=O the results were HKDC1 inhibitor -6, APOBEC3A inh 18, PfGluPho inh 19, APOBEC3G inh -6 and hiPSC survival -1.
For Cc1ccc2nc(N(CCCN(C)C)C(=O)c3ccc4ncsc4c3)sc2c1 the results were HKDC1 inhibitor 1, APOBEC3A inh 4, PfGluPho inh 60*, APOBEC3G inh -1, hiPSC survival 0 and PfG6PD confirm -8.
Screening CC(=O)Nc1cc(C(C)(C)C)c(O)c(C(C)(C)C)c1 returned HKDC1 inhibitor -2, APOBEC3A inh -3, PfGluPho inh 81*, APOBEC3G inh -5, hiPSC survival -1 and PfG6PD confirm -8.
For O=C(COC(=O)CCC1CCCC1)Nc1cccc(S(=O)(=O)N2CCOCC2)c1 the results were HKDC1 inhibitor 2, APOBEC3A inh -2, PfGluPho inh -7, APOBEC3G inh 14 and hiPSC survival 0.
`CN(C)S(=O)(=O)c1cccc(NC(=S)Nc2cccc3cnccc23)c1` gave HKDC1 inhibitor 11, PfGluPho inh 69*, hiPSC survival 0 and PfG6PD confirm 8.

Source: PubChem (Sanford-Burnham Center for Chemical Genomics)
